This note sets out measurements from ChEMBL document CHEMBL4699542, “Design and synthesis of novel methoxypyridine-derived gamma-secretase modulators” (Bioorg Med Chem, 2020).

The target in one data set is Cytochrome P450 2D6 (Homo sapiens, UniProt P10635). The data set is described as follows: Inhibition of recombinant CYP2D6 (unknown origin) by fluorescence-based assay. Type of data set: ADME. The method, boiled down:
(§1)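 Recombinant CYP isoforms (five tested) screened for inhibition in fluorescence-based assays; IC50 in μM.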

Data set [1] concerns the target Gamma-secretase. The data set is described as follows: Modulation of gamma secretase in human SH-SY5Y cells overexpressing wild type APP751 assessed as effect on amyloid beta42 level by meso scale discovery. The class given is cell-based.
Data set [2] is described as follows: Tmax in CD-1 mouse at 5 mg/kg, po administered as single dose measured up to 24 hrs. The class given is ADME, organism-based. The following applies: in vivo. The method in brief:
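Male CD-1 mice, 6–8 weeks old, single oral gavage dose in 5% NMP/95% PEG300. Plasma (K3EDTA, retro-orbital, under isoflurane) taken at 0.25, 0.5, 1, 2, 4, 8 and 24 h, n=3/timepoint, analysed by HPLC/MS/MS. Non-compartmental extravascular analysis (Model 200); Tmax taken directly from the data.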

A short description of data set [3]: Drug level in brain of transgenic J20 mouse overexpressing human APP at 50 mg/kg, po administered via gavage for 3 consecutive days and measured after 4 hrs post last dose on day 3 by HPLC-MS/MS analysis. The following applies: time 3 day, read-out: Ct. The class given is ADME, organism-based. The method, boiled down: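 Female J20 mice, 5–6 months old, given 25, 50 or 100 mg/kg orally (5% NMP/95% PEG300) daily for 3 days, n=5/dose. Plasma and brain taken 4 h after the final dose and analysed by LC-MS/MS. LLOQ was 1 ng/mL in plasma and 5 ng/g in brain.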

Data set [4] can be described thus: Apparent permeability from apical to basolateral membrane in MDCK-MDR1 cells. Type of data set: ADME, cell-based, Canis lupus familiaris. The conditions noted are these: dog. The method, boiled down:
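Apical-to-basolateral apparent permeability (×10⁻⁶ cm/s) measured across MDR1-MDCK cell monolayers.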

Data set [5] in a line: In vivo modulation of gamma secretase in transgenic J20 mouse overexpressing human APP assessed as reduction in plasma amyloid beta38 level at 100 mg/kg, po administered via gavage for 3 consecutive days and measured after 4 hrs post last dose on day 3 by meso scale discovery relative to control. The class given is functional. Also noted: scale not given: the % may be the effect or the level left. The following applies: time 3 day. The method, boiled down: (§2)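 Female J20 mice, 5–6 months old (n=5/dose), dosed orally at 25, 50 or 100 mg/kg or with vehicle (5% NMP/95% PEG300) for 3 consecutive days. Plasma was taken 4 h after the final dose. Aβ38/40/42 measured by Meso Scale multiplex immunoassay, with % reduction relative to vehicle. Mean ± SEM, ANOVA.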

The nature of data set [6]: Ratio of drug level in brain to plasma of transgenic J20 mouse overexpressing human APP at 50 mg/kg, po administered via gavage for 3 consecutive days and measured after 4 hrs post last dose on day 3 by HPLC-MS/MS analysis. Type of data set: ADME, organism-based. The following applies: 72 h, time 3 day. The method, boiled down: (§3)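 Female J20 mice, 5–6 months old (n=5/dose), dosed by oral gavage once daily for 3 days in 5% NMP/95% PEG300 vehicle. Sacrificed 4 h after the day-3 dose. Plasma and brain drug levels measured by LC-MS/MS (LLOQ 1 ng/mL plasma, 5 ng/g brain). Ratio = brain level/plasma level.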

Data set [7] can be described thus: Tmax in CD-1 mouse at 1 mg/kg, iv administered as single dose measured up to 24 hrs. Type of data set: ADME, organism-based. The following applies: in vivo. The method in brief: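 Male CD-1 mice, 6–8 weeks old, single tail-vein dose in 3% NMP/45% PEG300/12% ethanol/40% sterile water. Retro-orbital plasma (K3EDTA) taken at 0.083, 0.25, 0.5, 1, 2, 4, 8 and 24 h, n=3/timepoint, analysed by HPLC/MS/MS. Non-compartmental analysis (Model 201, uniform weighting); Tmax read directly from the data.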

A short description of data set [8]: In vivo modulation of gamma secretase in transgenic J20 mouse overexpressing human APP assessed as reduction in plasma amyloid beta42 level at 25 mg/kg, po administered via gavage for 3 consecutive days and measured after 4 hrs post last dose on day 3 by meso scale discovery relative to control. The class given is functional. More on the design: scale not given: the % may be the effect or the level left. The conditions noted are these: time 3 day. The method, boiled down: as §2

Data set [9] is described as follows: In vivo modulation of gamma secretase in transgenic J20 mouse overexpressing human APP assessed as reduction in plasma amyloid beta40 level at 50 mg/kg, po administered via gavage for 3 consecutive days and measured after 4 hrs post last dose on day 3 by meso scale discovery relative to control. Also noted: scale not given: the % may be the effect or the level left. The class given is functional. The following applies: time 3 day. The method in brief:
as §2

The next data set addresses T1, Cytochrome P450 1A2 (Homo sapiens, UniProt P05177).
T1 sequence (P05177 whole entry): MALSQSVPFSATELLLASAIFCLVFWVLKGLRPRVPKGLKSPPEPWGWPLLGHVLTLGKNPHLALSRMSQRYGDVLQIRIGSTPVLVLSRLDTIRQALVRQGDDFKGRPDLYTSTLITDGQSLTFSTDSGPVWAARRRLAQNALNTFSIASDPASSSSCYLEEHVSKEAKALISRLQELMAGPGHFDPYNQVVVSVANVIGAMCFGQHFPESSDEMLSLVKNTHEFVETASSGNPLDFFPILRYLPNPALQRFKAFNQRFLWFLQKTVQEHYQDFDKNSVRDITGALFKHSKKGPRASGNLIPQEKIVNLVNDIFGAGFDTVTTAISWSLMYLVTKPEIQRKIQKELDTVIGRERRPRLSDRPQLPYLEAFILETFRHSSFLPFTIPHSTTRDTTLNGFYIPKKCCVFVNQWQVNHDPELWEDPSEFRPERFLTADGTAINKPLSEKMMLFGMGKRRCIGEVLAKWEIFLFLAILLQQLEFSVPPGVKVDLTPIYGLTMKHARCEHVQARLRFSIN
The data set is described as follows: Inhibition of recombinant CYP1A2 (unknown origin) by fluorescence-based assay. Type of data set: ADME. The method in brief: as §1

The nature of data set [10]: Cmax in CD-1 mouse at 1 mg/kg, iv administered as single dose measured up to 24 hrs. Type of data set: ADME, organism-based. More on the design: route intravenous, dose 1 mg/kg, time <=24. The conditions noted are these: in vivo. The method, boiled down: (§4)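 Male CD-1 mice, 6–8 weeks old, single dose by tail vein (1 mg/kg, 3% NMP/45% PEG300/12% ethanol/40% water) or oral gavage (5 mg/kg, 5% NMP/95% PEG300). Retro-orbital plasma sampled 0.083 (iv only) to 24 h, n=3/timepoint, and analysed by HPLC/MS/MS. Non-compartmental analysis. Half-life taken from the terminal phase using ≥3 non-zero points after Tmax.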

Data set [11] can be described thus: Ratio of drug level in brain to plasma of transgenic J20 mouse overexpressing human APP at 25 mg/kg, po administered via gavage for 3 consecutive days and measured after 4 hrs post last dose on day 3 by HPLC-MS/MS analysis. The class given is ADME, organism-based. The following applies: 72 h, time 3 day. The method, boiled down:
as §3

For data set [12], the target named is Gamma-secretase. The experiment in a line: Modulation of gamma secretase in human SH-SY5Y cells overexpressing wild type APP751 assessed as effect on amyloid beta38 level by meso scale discovery. Type of data set: cell-based.
Data set [13] is described as follows: In vivo modulation of gamma secretase in transgenic J20 mouse overexpressing human APP assessed as reduction in plasma amyloid beta38 level at 50 mg/kg, po administered via gavage for 3 consecutive days and measured after 4 hrs post last dose on day 3 by meso scale discovery relative to control. Type of data set: functional. Also noted: scale not given: the % may be the effect or the level left. The conditions noted are these: time 3 day. The method, boiled down: as §2

A short description of data set [14]: Cmax in CD-1 mouse at 5 mg/kg, po administered as single dose measured up to 24 hrs. Type of data set: ADME, organism-based. More on the design: route oral, dose 5 mg/kg, time <=24. The following applies: in vivo. The method in brief: as §4
Data set [15] is described as follows: AUC infinity in CD-1 mouse at 1 mg/kg, iv administered as single dose measured up to 24 hrs. The class given is ADME, organism-based. Also noted: route intravenous, dose 1 mg/kg, time <=24. The following applies: in vivo. The method, boiled down: as §4
The target in data set [16] is Gamma-secretase. The data set is described as follows: Modulation of gamma secretase in human SH-SY5Y cells overexpressing wild type APP751 assessed as effect on amyloid beta40 level by meso scale discovery. The class given is cell-based.
Data set [17] is described as follows: Kinetic aqueous solubility of the compound in pH 7.4 PBS buffer by UV/Visible absorbance analysis. The class given is physicochemical. The following applies: read-out: Kinetic_solubility. The method, boiled down:
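Kinetic solubility determined in PBS at pH 7.4 by UV/Vis absorbance, reported in μM.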

Converted amounts (≈) assume the structure as drawn.

Chain of Cytochrome P450 2D6 (P10635 whole entry, canonical isoform): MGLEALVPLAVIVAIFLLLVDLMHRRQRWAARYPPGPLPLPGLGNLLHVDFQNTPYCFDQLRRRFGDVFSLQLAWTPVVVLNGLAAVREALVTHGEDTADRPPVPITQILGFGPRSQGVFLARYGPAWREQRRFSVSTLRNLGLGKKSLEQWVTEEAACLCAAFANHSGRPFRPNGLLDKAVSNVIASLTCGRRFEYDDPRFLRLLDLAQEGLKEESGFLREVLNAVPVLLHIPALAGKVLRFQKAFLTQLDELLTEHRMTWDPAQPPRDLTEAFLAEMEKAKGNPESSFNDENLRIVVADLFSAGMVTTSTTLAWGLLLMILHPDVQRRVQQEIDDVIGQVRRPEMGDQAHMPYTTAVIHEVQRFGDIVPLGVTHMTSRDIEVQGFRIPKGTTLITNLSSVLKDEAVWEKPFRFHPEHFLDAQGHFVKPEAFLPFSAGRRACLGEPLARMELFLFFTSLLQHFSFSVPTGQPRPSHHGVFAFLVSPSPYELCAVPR

The term IC50 denotes the concentration that inhibits the measured activity by half. In general, Tmax refers to the time at which the peak concentration occurs. The term Cmax denotes the maximum level reached in the sampled fluid or tissue. Usually EC50 stands for the concentration at which the effect is half-maximal. For orientation: AUC means the area under the concentration-time curve, a measure of exposure. Turning to `CCn1nc2c(c1Nc1nc(-c3ccc(-n4cnc(C)c4)c(OC)n3)cs1)CCC2`, the IC50 is over 100000 nM on Cytochrome P450 2D6, 19 nM on Gamma-secretase [1], over 100000 nM at Cytochrome P450 1A2 and 209 nM on Gamma-secretase [16]. The Tmax in data set [2] amounted to 15 min; in [7], 4.98 min. For the same compound, in data set [3], the concentration at 72 h is 83 ng/g. The Papp in data set [4] is 29.6 10^-6 cm/s. Also, the Activity in data set [5] is 50%; in [8], 29%; in data set [9], 31%; in data set [13], 27%. For the same compound, the BPR in data set [6] was determined as 0.38; in data set [11], 0.37. Moreover, the Cmax turned out to be 549 ng/mL in data set [10] and 377 ng/mL in data set [14]. In addition, at Gamma-secretase [12], the EC50 was determined as 202 nM. The compound further returned an AUC in [15] of 383 ng·h/mL. Further, in [17], the solubility kinetic was 7.8 µM (≈ 3.29 µg/mL).
As for `COc1nc(-c2csc(Nc3c4c(nn3CCF)CCCC4)n2)ccc1-n1cnc(C)c1`, the IC50 was over 100000 nM on Cytochrome P450 2D6, 14 nM at Gamma-secretase [1], over 100000 nM at Cytochrome P450 1A2 and 100 nM on Gamma-secretase [16]. Further, the Tmax is 60 min in data set [2] and 4.98 min in data set [7]. Also, the concentration at 72 h in data set [3] worked out at 282 ng/g. In data set [4], the Papp is 32.6 10^-6 cm/s. The Activity in data set [5] was 45%; in [8], 18%; in [9], 36%; in [13] it was 33%. Moreover, the BPR in data set [6] is on record as 0.42; in [11], 0.53. In addition, the highest concentration (Cmax) in data set [10] amounted to 309 ng/mL; in [14] it was 167 ng/mL. Besides, the EC50 at Gamma-secretase [12] came to 187 nM. Besides, in data set [15], the AUC is 288 ng·h/mL. The solubility kinetic in data set [17] was 15 µM (≈ 6.8 µg/mL).
